pIC50: −log10 of the molar value.
Assays:
[1] = test system: MCF-7; assay: antiproliferative assay, MCF-7; assay type: cell-based; settings: Homo sapiens, MCF7, read-out: IC50 MCF-7
In short: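 Run as an antiproliferative screen on human cancer lines alongside the normal mammary epithelial line MCF-10, with a positive control included. The highest test concentration was 33.3 μM.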

[2] = test system: MCF-10; assay: antiproliferative assay, normal mammary epithelial cell line MCF-10; assay type: cell-based; settings: Homo sapiens, MCF10, read-out: IC50 MCF-10
In short: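 Human cancer and normal mammary epithelial lines were tested in an antiproliferative assay. Shikonin served as the positive control. The highest test concentration was 33.3 μM.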

pIC50 [1] | SMILES | pIC50 [2]
< 4.48 | O=C1C2=C(C(=O)c3ccccc31)C(O)C1=C(O)CC(c3ccccc3)C1=C2O (stereo not drawn) [Compound 4a] | < 4.48
5.93 | COc1cccc2c1C(=O)c1c(O)c3c(c(O)c1C2=O)C[C@@](O)(C(=O)CO)C[C@@H]3O[C@H]1C[C@H](N)[C@H](O)[C@H](C)O1 [Doxorubicin, reference compound] | –

— publication PMC5474392 (Bioorganic & medicinal chemistry letters, 2016)
